Source: PubChem (several laboratories)
Most compounds without a hit are left out; they make up all but 1.9% or so of the library.
XiGFP reactiv = reactivates the inactive X chromosome in mouse fibroblasts | 0.055% of 360,000 active | activation, % at 7.58 µM | XiGFP mouse fibroblasts, % GFP-positive cells imaging, 3 d; cells co-treated with 5-aza-dC sensitizer; scaled so ellipticine positive control = 100% | AID 743238;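 active means mean normalized replicate activation at least 10% and every replicate at or above 10%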
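Material: SV40-immortalized XiGFP fibroblast cells, line 68-5-11 | Buffer or medium: DMEM containing 5-aza-dC | Dosing: One concentration, pinned | Times: 3 d treatment, 15 min room-temperature fixation | Controls: Ellipticine 6 µM positive control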
Rpn11 inh = blocks the human proteasome subunit Rpn11 | O00487 | human 26S proteasome, Ub4-pepOG fluorescence polarization; 20S core pre-blocked with epoxomicin | inhibition, % at 20 µM | 0.59% of 360,000 active | AID 588493;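 active means inhibition at 20 µM, scaled to each plate's controls, above about 33%, limit read from the data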
NadD block = blocks S. aureus nicotinate mononucleotide adenylyltransferase; purified NadD enzyme, colorimetric absorbance read-out; inhibition, % at 20 µM; 0.78% of 360,000 active; AID 602399; in the data active means inhibition above about 26%
Rin1 Abl inh = blocks binding of human Rin1 to Abl; P00519+Q13671; 0.4% of 360,000 active; TR-FRET Rin1/Abl binding, biochemical; AID 588664; inhibition, % at 7.35 µM; in the data active means inhibition above about 5%, passing the limit was not always enough
ABHD5 PLIN5 PPI = blocks binding of human ABHD5 to perilipin-5; 0.78% of 360,000 active; inhibition, % at 4 µM; Split G. princeps luciferase complementation, luminescence, 4 h; Q00G26+Q8WTS1;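 active means inhibition above the mean inhibition across every tested compound plus 3 SD, cut at about 22% in these data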
Target sequence (Q00G26 whole entry, looked up): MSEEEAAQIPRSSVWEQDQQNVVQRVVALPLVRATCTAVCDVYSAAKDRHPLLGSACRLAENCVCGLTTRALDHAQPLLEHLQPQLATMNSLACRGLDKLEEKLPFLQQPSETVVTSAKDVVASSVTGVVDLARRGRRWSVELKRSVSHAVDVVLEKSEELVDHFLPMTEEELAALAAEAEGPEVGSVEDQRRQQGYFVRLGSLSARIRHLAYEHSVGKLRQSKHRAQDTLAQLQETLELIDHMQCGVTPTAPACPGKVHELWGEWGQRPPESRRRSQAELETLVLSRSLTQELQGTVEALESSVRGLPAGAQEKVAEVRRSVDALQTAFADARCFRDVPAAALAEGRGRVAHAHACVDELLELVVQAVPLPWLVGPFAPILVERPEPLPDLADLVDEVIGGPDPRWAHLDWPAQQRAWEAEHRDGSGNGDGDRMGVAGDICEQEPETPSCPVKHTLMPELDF
Target sequence (Q8WTS1 whole entry, looked up): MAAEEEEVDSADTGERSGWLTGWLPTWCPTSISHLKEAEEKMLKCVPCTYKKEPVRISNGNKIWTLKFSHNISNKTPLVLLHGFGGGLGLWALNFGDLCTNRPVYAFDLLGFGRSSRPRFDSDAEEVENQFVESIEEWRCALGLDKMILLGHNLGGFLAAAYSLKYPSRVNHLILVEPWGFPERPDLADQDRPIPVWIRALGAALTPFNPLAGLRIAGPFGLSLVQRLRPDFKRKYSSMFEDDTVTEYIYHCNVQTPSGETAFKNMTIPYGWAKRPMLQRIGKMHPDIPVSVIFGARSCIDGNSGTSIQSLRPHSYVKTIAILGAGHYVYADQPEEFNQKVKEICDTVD
A number is an active result; n = inactive; x = not tested or not shown.

SMILES	XiGFP reactiv	Rpn11 inh	NadD block	Rin1 Abl inh	ABHD5 PLIN5 PPI
O=C(Cc1ccccc1)N1CC2(C1)[C@@H](c1ccccc1)[C@H](CO)N2Cc1cccc(F)c1	n	x	x	x	x
CN1C[C@@H]2N[C@H](C1)C2c1ccc(Br)cc1 (stereo not given in full)	n	x	x	x	x
C[C@]12CC[C@H](O)C[C@H]1CC[C@@H]1[C@@H]2CC[C@]2(C)[C@@H](C3=CC(=O)OC3)CC[C@]12O	n	n	n	n	n
CC(C)NC(=O)N1C[C@@H]2C(c3ccccc3)[C@H](C1)N2CC1CC1 (stereo not given in full)	n	x	x	x	x
CN1C2CN(CC(F)(F)F)CC1C2c1ccc(Br)cc1 (stereo not given)	n	x	x	x	x
c1cc(-c2ccc(C3[C@H]4CNC[C@@H]3N4CC3CC3)cc2)ccn1 (stereo not given in full)	n	x	x	x	x
O=C1NC(=O)C(=Cc2ccc(-c3ccc(Cl)cc3)o2)C(=O)N1	x	n	39	n	n
Cc1ccsc1/C=C1\C(=O)NC(=S)N(C)C1=O	n	n	n	n	n
CCN(CC)C(=O)Cn1cc(/C=C2\C(=O)NC(=O)N(c3ccccc3F)C2=O)c2ccccc21	n	n	n	n	23
COc1ccc(-c2nc3ccccc3c(=O)n2-c2ccc(OC)cc2)cc1	n	n	n	n	n
O=C1NC(=O)C(=Cc2cn(CCOc3ccc4c(c3)OCO4)c3ccccc23)C(=O)N1	x	x	43	n	n
CCN1C(=O)/C(=C/c2ccc3c(c2)CCN3CCCCl)C(=O)NC1=S	n	n	31	n	n
O=C1NC(=S)N(C2CC2)C(=O)/C1=C/c1ccc2c(c1)CCN2CCCCl	n	n	n	n	n
C=CCN1[C@@H]2CN(C(=O)NC(C)C)C[C@H]1C2c1ccccc1 (stereo not given in full)	n	x	x	x	x
O=C(Cc1ccccn1)N1CC2(C1)[C@H](c1ccccc1)[C@@H](CO)N2Cc1ccccn1	n	x	x	x	x
O=C([C@H]1N[C@H]2c3cccc(=O)n3C[C@H]2[C@@H]1CO)N1CCCCC1	n	x	x	x	x
COC(=O)C1CN(C#N)N(c2ccc(Cl)cc2)C12c1ccccc1-c1ccccc12 (stereo not given)	x	n	n	n	74
CS(=O)(=O)N1C[C@@H]2C(c3ccc(Br)cc3)[C@H](C1)N2CC1CC1 (stereo not given in full)	n	x	x	x	x
COC1C(O)C(C)OC(OC2CCC3(C)C(CCC4C3C(O)CC3(C)C(C5=CC(=O)OC5)CCC43O)C2)C1O (stereo not given)	n	n	n	n	22
C=C1C(=O)O[C@@H]2C[C@@H](C)[C@@H]3C4OC4C(=O)[C@@]3(C)[C@@H](O)[C@H]12 (stereo not given in full)	n	n	n	n	48
O=c1[nH]c(O)c(/C=C2/C=CC(c3cc(Cl)ccc3Cl)=N2)c(=O)[nH]1	n	n	64	n	n
CC(=O)N1C[C@@H]2N[C@H](C1)C2c1ccccc1 (stereo not given in full)	n	x	x	x	x
O=C(Cc1cccnc1)N1CCCCN2[C@H](CO)[C@@H](c3ccc(/C=C/c4ccccc4)cc3)[C@@H]2C1	n	x	x	x	x
COc1ccc(/C=C2\C(=O)NC(=S)N(C)C2=O)cc1C	n	107	n	n	n
O=C1CC=C2C3CC4N(CCC45c4cc(O)c(O)cc4N1C25)CC3=CCBr (stereo not given)	n	n	92	31	n
SMILES	XiGFP reactiv	Rpn11 inh	NadD block	Rin1 Abl inh	ABHD5 PLIN5 PPI
CCCC[C@@H](C)C[C@@H](C)C(=O)N(C)[C@@H](CC(C)C)C(=O)N[C@H](C(=O)N(C)[C@H](C(=O)N1C[C@@H](O)C[C@H]1C(=O)N1C(=O)C=C[C@@H]1C)C(C)C)C(C)OC(C)=O (stereo not given in full)	x	n	n	n	43
COC1CC2C=C(C)C=CC=CC(=O)NC(c3ccccc3)CC=CCCC(O)CC(=O)C2=C1O (stereo not given)	n	n	n	n	22
CC(=O)N1C2CN(C)CC1C2c1ccc(Br)cc1 (stereo not given)	n	x	x	x	x
C=CCN1[C@@H]2CN(C(C)=O)C[C@H]1C2c1ccccc1 (stereo not given in full)	n	x	x	x	x
COC(=O)[C@H]1[C@H](CO)[C@H]2Cn3c(ccc(-c4ccccc4F)c3=O)[C@@H]1N2Cc1ccccc1	n	x	x	x	x
CCn1nc(-c2ccccc2)nc2c(=O)n(C)c(=O)nc1-2	x	n	n	27	n
CC(C)NC(=O)N1C[C@@H]2C(c3ccc(Br)cc3)[C@H](C1)N2CC1CC1 (stereo not given in full)	n	x	x	x	x
CN1C(=O)C(=Cc2ccc(Sc3ccccc3)o2)C(=O)N(C)C1=S	n	44	n	n	n
O=C1NC(=O)N(CCc2ccc(F)cc2)C(=O)/C1=C\C=C\c1ccccc1	n	n	36	n	n
COc1ccc(N2C(=O)CC(=O)NC2=O)cc1	x	n	n	n	22
Cc1ccc(N2C(=O)NC(=O)/C(=C/c3ccc(-c4ccc(C(=O)O)c(Cl)c4)o3)C2=O)cc1	n	n	42	n	22
Cc1cc(C)cc(N2C(=O)NC(=O)/C(=C/c3cccn3-c3ccc(Cl)cc3)C2=O)c1	n	n	n	n	n
N#CC(C#N)=NNc1ccc(S(N)(=O)=O)cc1	n	n	41	n	n
CNc1ccc2oc(C[C@H]3O[C@@]4(CC[C@H]3C)O[C@H]([C@H](C)C(=O)c3ccc[nH]3)[C@H](C)C[C@H]4C)nc2c1C(=O)O	n	n	59	n	n
CN1C(=O)C(=Cc2ccc(N3CCOCC3)o2)C(=O)N(C)C1=S	n	x	n	n	n
Cc1c(C=C2C(=O)N(C)C(=S)N(C)C2=O)c2ccccc2n1CC(=O)NCC1CCCO1 (stereo not given)	n	43	n	n	n
C=C1C(=O)O[C@@H]2C[C@@H](C)[C@@H]3C=CC(=O)[C@@]3(C)[C@@H](OC(=O)CC(=O)O[C@H]3[C@@H]4C(=C)C(=O)O[C@@H]4C[C@@H](C)[C@@H]4C=CC(=O)[C@]43C)[C@H]12	n	95	n	n	99
Cc1ccc(N2C(=O)NC(=O)/C(=C/c3ccc(OC(=O)c4cccs4)cc3)C2=O)cc1	x	n	n	n	34
N#CC(C#N)=Cc1ccc(C=C(C#N)C#N)cc1	n	72	n	n	n
Cc1cccc(N2C(=O)NC(=O)/C(=C\c3cccn3-c3ccc(Cl)cc3)C2=O)c1	x	n	n	n	30
C=CCn1cc(C=C2C(=O)NC(=O)NC2=O)c2ccccc21	n	n	n	n	n
Cc1ccc(OC(=O)N(C)C[C@@H]2OCc3ccccc3-c3c(n(C)c4ccccc34)C(=O)N([C@@H](C)CO)C[C@H]2C)cc1	n	x	x	x	x
O=C1NC(=O)C(=Cc2ccco2)C(=O)N1	n	n	n	n	n
C[C@@H]1CN([C@@H](C)CO)C(=O)c2c(c3ccccc3n2C)-c2ccccc2CO[C@H]1CN(C)C(=O)Oc1ccccc1	n	x	x	x	x
